Laboratory results taken from PMC4130341 (Journal of nuclear medicine : official publication, Society …, 2013).
Bridge positions count the residues as written; N and C are the ends. Peptide text beside a SMILES is read from it. * marks the point of attachment. Benzoyl(4-F) = O=C(c1ccc(F)cc1)*

What was measured:
[1] = system: 293 (integrin αvβ6–negative) tumors; assay: Excised tissue biodistribution; type: in vivo, mice; conditions: γ-counter, mean ± SD
Outline: (§1)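 Tumors were grown as subcutaneous shoulder xenografts (10^7 BxPC3 or HEK-293 cells) in 6-wk female nu/nu mice to 10 mm diameter. Isoflurane-anaesthetised mice received 2–3 MBq of 18F-fluorobenzoate peptide by tail vein and were euthanised at 0.5 or 2 h. Weighed tissues were γ-counted and expressed as decay-corrected %ID/g, mean ± SD. Group sizes: BxPC3 3 (0.5 h), 4–5 (2 h); 293 3 (0.5 h), 3–4 (2 h); nontumor 6 (0.5 h), 8 (2 h).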

[2] = system: BxPC3 (integrin αvβ6–positive) pancreatic adenocarcinoma xenografted tumors; assay: Small-animal PET, static scans, BxPC3 xenografts; type: in vivo, mice; conditions: mean ± SD
Outline: (§2)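 Nu/nu female mice (6 wk) carried BxPC3 shoulder xenografts of 10 mm diameter. Under isoflurane they were dosed intravenously (tail vein) with 2–3 MBq of 18F-fluorobenzoate-labelled peptide. Rodent microPET 5-min static scans were taken at 0.5, 1 and 2 h. Tumor, kidney, liver and hind-leg muscle signals were quantified, given as mean ± SD (n = 4–5 per tracer) and compared by 2-tailed t test, P < 0.05.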

[3] = Small-animal PET, static scans, BxPC3 xenografts; type: in vivo, mice; conditions: female, nu/nu, mouse, iv, total radioactivity
Outline: as §2

BxPC3 tumors = assay: Coinjection study with unlabeled peptide, excised tissue biodistribution; type: in vivo, mice; conditions: 250 µg unlabeled S02 coinjected
[4] = system: BxPC3 (integrin αvβ6–positive) tumors; assay: Excised tissue biodistribution; type: in vivo, mice; conditions: γ-counter, mean ± SD
Outline: as §1

[5] = system: BxPC3 xenografted tumors; heart (blood) radioactivity; assay: Dynamic PET; type: in vivo; conditions: from radioactivity in the heart, 10-min dynamic PET, mice, tail vein
Outline: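 Female nu/nu mice (6 wk) received 10^7 BxPC3 or HEK-293 cells subcutaneously in the shoulder and grew tumors to 10 mm diameter. Under isoflurane, mice got 2–3 MBq of 18F-fluorobenzoate-labelled peptide by tail vein. A 10-min dynamic scan was acquired on a rodent microPET. Mean signal in ellipsoid regions of interest was quantified.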

With `CC[C@H](C)[C@@H]1NC(=O)[C@@H]2CSSC[C@H](NC(=O)CNC(=O)c3ccc(F)cc3)C(=O)N[C@@H](CCCNC(=N)N)C(=O)N[C@@H](CO)C(=O)N[C@@H](CC(C)C)C(=O)N[C@@H](C)C(=O)N[C@@H](CCCNC(=N)N)C(=O)N[C@@H]([C@@H](C)O)C(=O)N[C@@H](CC(=O)O)C(=O)N[C@@H](CC(C)C)C(=O)N[C@@H](CC(=O)O)C(=O)N[C@@H](Cc3c[nH]cn3)C(=O)N[C@@H](CC(C)C)C(=O)N[C@@H](CCCNC(=N)N)C(=O)NCC(=O)N[C@@H](CCCNC(=N)N)C(=O)N[C@H]3CSSC[C@H](NC1=O)C(=O)N[C@@H](CC(C)C)C(=O)N[C@@H](CCC(=O)O)C(=O)N[C@@H](CC(N)=O)C(=O)NCC(=O)N[C@@H](Cc1ccccc1)C(=O)N[C@H](C(=O)NCC(=O)O)CSSC[C@H](NC(=O)[C@H](CC(=O)O)NC(=O)[C@H](CO)NC(=O)[C@H](CC(=O)O)NC(=O)[C@H](CO)NC(=O)[C@H](CO)NC3=O)C(=O)N[C@@H](CC(C)C)C(=O)N[C@@H](C)C(=O)N[C@@H](CCC(=O)O)C(=O)N2` [^18F-fluorobenzoate-S02] ({Benzoyl(4-F)}-GCRSLARTDLDHLRGRCSSDSDCLAECICLENGFCG-OH; disulfide 2-27, 17-29, 23-35; C-terminus assumed) the “tumor uptake, excised tissue, 293” value ([1]; 0.5 h after injection, n = 3) was 0.11 ± 0.02 %ID/g, the “tumor uptake, excised tissue, 293” value ([1]; 2 h after injection, n = 3–4) was 0.10 ± 0.05 %ID/g and the “kidney uptake, PET” value ([2]; 0.5 h) was 18% ± 6%. For the same compound, the “tumor uptake, PET, BxPC3” value ([2]; 0.5 h after injection, 2–3 MBq tail vein, nude mice, n = 4–5) was 1.3% ± 0.4%, the “tumor signal, PET, BxPC3” value ([2]; 1 h after injection, 2–3 MBq tail vein) was 0.7 ± 0.3 % ID/g and the “liver uptake, PET” value ([2]; time not printed at place (given beside the 0.5 h kidney values)) was 0.9% ± 0.3%. For the same compound, the tissue uptake at 1 h ([3]; kidney) was 7 ± 3 %ID/g, the tissue uptake at 1 h ([3]; liver) was 0.3 ± 0.1 %ID/g and the “effect of unlabeled peptide coinjection on tumor uptake” value (BxPC3 tumors) was “does not demonstrate tumor uptake reduction”. The “tumor uptake, excised tissue, BxPC3” value ([4]; 0.5 h after injection, n = 3) was 0.71 ± 0.13 %ID/g, the “tumor uptake, excised tissue, BxPC3” value ([4]; 2 h after injection, n = 4–5) was 0.24 ± 0.06 %ID/g and the blood clearance half-time [5] was 1.8 min.
